Common to all, as to type: functional
What all share (details): read-out: GI

One assay deals with A549. Nature of the assay: Antiproliferative activity against human A549 cells assessed as cell growth inhibition at 10 uM incubated for 48 hrs by CCK8 assay relative to control. A digest of the protocol:
(§1)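 Single-concentration screen of six cancer cell lines. Cells were exposed to 10 μM compound and growth was measured by CCK-8 assay. Results are reported as inhibition rate at 10 μM.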
(Tetrazolium assays rely on reduction of a dye to a coloured formazan, in cell work by metabolically active cells.)

For the next assay, the system named is HeLa. Nature of the assay: Antiproliferative activity against human HeLa cells assessed as cell growth inhibition at 10 uM incubated for 48 hrs by CCK8 assay relative to control. In outline:
as §1

A further assay deals with JeKo-1. Put plainly: Antiproliferative activity against human JeKo-1 cells assessed as cell growth inhibition at 10 uM incubated for 48 hrs by CCK8 assay relative to control. In outline:
as §1

A further assay concerns NB-4. Put plainly: Antiproliferative activity against human NB4 cells assessed as cell growth inhibition at 10 uM incubated for 48 hrs by CCK8 assay relative to control. A digest of the protocol:
as §1

In another assay the test system is U-251. Put plainly: Antiproliferative activity against human U-251 cells assessed as cell growth inhibition at 10 uM incubated for 48 hrs by CCK8 assay relative to control. In outline: as §1
For a further assay, the system named is MOLM-13. Nature of the assay: Antiproliferative activity against human MOLM-13 cells assessed as cell growth inhibition at 10 uM incubated for 48 hrs by CCK8 assay relative to control. A digest of the protocol: as §1

Molecules are shown by their SMILES. A value given as a limit tells only on which side of the number the result lay.

Turning to `CCOP(=O)(CCc1c2c(c(OC)c3c1OCO3)[C@H]([C@H]1OC(=O)c3c1ccc(OC)c3OC)N(C(=O)OC(C)(C)C)CC2)OCC`, the inhibition of growth at 10 µM is below 5% in the assay with A549; below 5% in the assay on HeLa; 12.1% in the assay on JeKo-1; 6.64% in the assay with NB-4; below 5% with U-251; 31.1% in the assay on MOLM-13.
Regarding `COc1ccc2c(c1OC)C(=O)O[C@@H]2[C@H]1c2c(c(CCCC(F)(F)F)c3c(c2OC)OCO3)CCN1C(=O)OC(C)(C)C`, the inhibition of growth at 10 µM with A549 is below 5%; with HeLa, below 5%; in the assay with JeKo-1, 25.6%; with NB-4, 31.5%; in the assay on U-251 it was below 5%; in the assay with MOLM-13, 36%.
In the case of `COc1ccc2c(c1OC)C(=O)O[C@@H]2[C@H]1c2c(c(CC3CCN3C(=O)OC(C)(C)C)c3c(c2OC)OCO3)CCN1C(=O)OC(C)(C)C` (some centres not stated), the inhibition of growth at 10 µM was below 5% with A549; below 5% in the assay with HeLa; 12.9% in the assay on JeKo-1; 13.8% in the assay with NB-4; below 5% in the assay on U-251; 43.2% in the assay with MOLM-13.
`COc1ccc2c(c1OC)C(=O)O[C@@H]2[C@H]1c2c(c(CCNC(=O)OC(C)(C)C)c3c(c2OC)OCO3)CCN1C(=O)OC(C)(C)C`: the inhibition of growth at 10 µM in the assay with A549 is below 5%; in the assay with HeLa, below 5%; with JeKo-1, 14%; in the assay with NB-4, 29.9%; in the assay with U-251 it was below 5%; in the assay on MOLM-13 it was 43.5%.
For the compound `COc1ccc2c(c1OC)C(=O)O[C@@H]2[C@H]1c2c(c(C3COC3)c3c(c2OC)OCO3)CCN1C(=O)OC(C)(C)C`, the inhibition of growth at 10 µM with A549 was below 5%; with HeLa, 14.9%; in the assay on JeKo-1, 13.3%; with NB-4, 9.21%; with U-251, 12.3%; in the assay on MOLM-13 it was 11.7%.
Consider `COc1ccc2c(c1OC)C(=O)O[C@@H]2[C@H]1c2c(c(C3CCN(C(=O)OC(C)(C)C)CC3)c3c(c2OC)OCO3)CCN1C(=O)OC(C)(C)C`, for which the inhibition of growth at 10 µM in the assay with A549 is 14.7%; in the assay on HeLa, 17.5%; in the assay with JeKo-1, 22.3%; in the assay on NB-4, 21.2%; in the assay on U-251, below 5%; in the assay on MOLM-13, 62.9%.
As for `COc1ccc2c(c1OC)C(=O)O[C@@H]2[C@H]1c2c(c(CC3CCCO3)c3c(c2OC)OCO3)CCN1C(=O)OC(C)(C)C` (some centres not stated), the inhibition of growth at 10 µM in the assay with A549 is below 5%; with HeLa, 24.7%; in the assay on JeKo-1, 15.6%; with NB-4, 7.48%; with U-251 it was 29.8%; with MOLM-13, 44.9%.
For `COCCCc1c2c(c(OC)c3c1OCO3)[C@H]([C@H]1OC(=O)c3c1ccc(OC)c3OC)N(C(=O)OC(C)(C)C)CC2`, the inhibition of growth at 10 µM with A549 is below 5%; in the assay on HeLa, below 5%; in the assay with JeKo-1 it was 23.3%; with NB-4, 27.2%; in the assay with U-251, below 5%; in the assay on MOLM-13 it was 30.4%.
For `COc1ccc2c(c1OC)C(=O)O[C@@H]2[C@H]1c2c(c(CC3CN(C(=O)OC(C)(C)C)C3)c3c(c2OC)OCO3)CCN1C(=O)OC(C)(C)C`, the inhibition of growth at 10 µM with A549 was 10.6%; in the assay on HeLa, below 5%; in the assay on JeKo-1, 48%; in the assay with NB-4, 63.1%; in the assay with U-251, below 5%; in the assay on MOLM-13 it was 59%.
Turning to `COc1ccc2c(c1OC)C(=O)O[C@@H]2[C@H]1c2c(c(CCCCCC#N)c3c(c2OC)OCO3)CCN1C(=O)OC(C)(C)C`, the inhibition of growth at 10 µM with A549 is below 5%; in the assay with HeLa, 16.1%; in the assay with JeKo-1, 19.9%; in the assay on NB-4 it was 14.1%; in the assay on U-251, 19.1%; in the assay on MOLM-13, 46.3%.
Consider `COc1ccc2c(c1OC)C(=O)O[C@@H]2[C@H]1c2c(c(CC3(F)CN(C(=O)OC(C)(C)C)C3)c3c(c2OC)OCO3)CCN1C(=O)OC(C)(C)C`, for which the inhibition of growth at 10 µM with A549 was below 5%; with HeLa, 8.57%; with JeKo-1 it was 43.9%; in the assay on NB-4, 42.5%; with U-251, below 5%; in the assay on MOLM-13, 61.5%.
On to `COc1ccc2c(c1OC)C(=O)O[C@@H]2[C@H]1c2c(c(CC[Si](C)(C)C)c3c(c2OC)OCO3)CCN1C(=O)OC(C)(C)C`, for which the inhibition of growth at 10 µM was below 5% with A549; below 5% with HeLa; below 5% with JeKo-1; 21.9% in the assay on NB-4; below 5% in the assay on U-251; 46.9% with MOLM-13.
Turning to `COc1ccc2c(c1OC)C(=O)O[C@@H]2[C@H]1c2c(c(CC3CCN(C(=O)OC(C)(C)C)CC3)c3c(c2OC)OCO3)CCN1C(=O)OC(C)(C)C`, the inhibition of growth at 10 µM in the assay on A549 was below 5%; in the assay with HeLa, below 5%; in the assay on JeKo-1, 22.7%; with NB-4 it was 37.3%; with U-251, below 5%; in the assay on MOLM-13, 58.1%.
Take `COc1ccc2c(c1OC)C(=O)O[C@@H]2[C@H]1c2c(c(C3CCOC3)c3c(c2OC)OCO3)CCN1C(=O)OC(C)(C)C` (some centres not stated): the inhibition of growth at 10 µM with A549 was below 5%; with HeLa it was below 5%; in the assay with JeKo-1, 20.8%; in the assay on NB-4 it was 23.3%; in the assay with U-251 it was 32.1%; in the assay on MOLM-13 it was 43.6%.
On to `COc1ccc2c(c1OC)C(=O)O[C@@H]2[C@H]1c2c(c(CC3CCOCC3)c3c(c2OC)OCO3)CCN1C(=O)OC(C)(C)C`, for which the inhibition of growth at 10 µM in the assay on A549 was below 5%; in the assay with HeLa it was 23%; in the assay with JeKo-1, 20.4%; with NB-4, 4.77%; with U-251 it was 13.2%; with MOLM-13, 48.4%.
Regarding `COc1ccc2c(c1OC)C(=O)O[C@@H]2[C@H]1c2c(c(CC3CCN(C(=O)OC(C)(C)C)C3)c3c(c2OC)OCO3)CCN1C(=O)OC(C)(C)C` (some centres not stated), the inhibition of growth at 10 µM in the assay on A549 was below 5%; in the assay on HeLa, below 5%; in the assay with JeKo-1, 7.92%; in the assay on NB-4, 23.2%; with U-251, below 5%; in the assay with MOLM-13, 52.5%.
Consider `COc1ccc2c(c1OC)C(=O)O[C@@H]2[C@H]1c2c(c(C3CN(C(=O)OC(C)(C)C)C3)c3c(c2OC)OCO3)CCN1C(=O)OC(C)(C)C`, for which the inhibition of growth at 10 µM with A549 is below 5%; in the assay on HeLa it was below 5%; in the assay on JeKo-1, 17.6%; in the assay on NB-4, 30.1%; with U-251 it was below 5%; in the assay on MOLM-13 it was 49.7%.
With `COc1ccc2c(c1OC)C(=O)O[C@@H]2[C@H]1c2c(c(CCCNC(=O)OC(C)(C)C)c3c(c2OC)OCO3)CCN1C(=O)OC(C)(C)C`, the inhibition of growth at 10 µM was below 5% with A549; below 5% in the assay on HeLa; 10.6% in the assay on JeKo-1; 28.9% in the assay on NB-4; below 5% with U-251; 48.2% with MOLM-13.
`COc1ccc2c(c1OC)C(=O)O[C@@H]2[C@H]1c2c(c(C3CCN(C(=O)OC(C)(C)C)C3)c3c(c2OC)OCO3)CCN1C(=O)OC(C)(C)C` (some centres not stated): the inhibition of growth at 10 µM was 17.7% in the assay on A549; below 5% with HeLa; 14.9% in the assay on JeKo-1; 22.1% with NB-4; below 5% in the assay on U-251; 54.8% with MOLM-13.
In the case of `COc1ccc2c(c1OC)C(=O)O[C@@H]2[C@H]1c2c(c(CC3CCCN3C(=O)OC(C)(C)C)c3c(c2OC)OCO3)CCN1C(=O)OC(C)(C)C` (some centres not stated), the inhibition of growth at 10 µM in the assay on A549 was below 5%; in the assay on HeLa it was 8.57%; in the assay on JeKo-1, 15.7%; in the assay on NB-4, 29.7%; in the assay on U-251 it was below 5%; with MOLM-13 it was 48.1%.
With `COc1ccc2c(c1OC)C(=O)O[C@@H]2[C@H]1c2c(c(C3CCOCC3)c3c(c2OC)OCO3)CCN1C(=O)OC(C)(C)C`, the inhibition of growth at 10 µM is below 5% with A549; below 5% in the assay on HeLa; 12% in the assay on JeKo-1; 4.36% in the assay on NB-4; below 5% in the assay with U-251; 36.8% in the assay on MOLM-13.
As for `COc1ccc2c(c1OC)C(=O)O[C@@H]2[C@H]1c2c(c(C3CC3)c3c(c2OC)OCO3)CCN1C(=O)OC(C)(C)C`, the inhibition of growth at 10 µM in the assay on A549 was below 5%; in the assay on HeLa it was below 5%; in the assay with JeKo-1, 6.87%; in the assay with NB-4, 7.63%; in the assay on U-251 it was below 5%; in the assay with MOLM-13 it was 19.5%.

These data come from ChEMBL document CHEMBL5357072, “Structural Modification of Noscapine via Photoredox/Nickel Dual Catalysis for the Discovery of S-Phase Arresting Agents” (ACS Med Chem Lett, 2024).
